A selection: hits, their analogues and other compounds. The true share with any hit is near 3.8%.
KCNK3 inh = human KCNK3 channel inhibition, primary screen; actives 0.84% (n = 340,000); O14649; B-score at 10 µM; CHO-KCNK3 thallium flux, FluxOR fluorescence; stronger effect = lower value;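 active means B-score under library mean minus 4 SD, starting fluorescence ratio at most library mean plus 5 SD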;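 further: more negative B-score means stronger inhibition of thallium flux through KCNK3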
KCNQ1 act = human KCNQ1 channel potentiation or activation | P51787 | CHO-K1 KCNQ1, thallium flux FluxOR fluorescence; stronger effect = higher value | B-score at 10 µM | actives 0.35% (n = 310,000);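 active means fluorescence ratio B-score, a plate-corrected score, at least three library SD, with initial intensity B-score within 5 SD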
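Doses: Single concentration per compound, DMSO matched to controls | Test system: KCNQ1-transfected CHO-K1 cells | Timing: 90 min dye loading and 20 min compound exposure, both at room temperature | Measured by: Kinetic FluxOR thallium fluorescence, 10-s 1-Hz baseline, 110-s post-stimulus read | Medium: Assay buffer with matched DMSO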
KCNQ1 inh = blocks the human KCNQ1 potassium channel; P51787; CHO-K1 KCNQ1, FluxOR thallium flux fluorescence; stronger effect = higher value; B-score at 10 µM; actives 1.3% (n = 310,000); AID 2642;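 active means compounds whose thallium flux B-score, printed positive for inhibition, exceeds three library SD while starting fluorescence stays within three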;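 further: channel opened by potassium depolarization with thallium stimulus after 20 min compound exposure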
Kir21 inh = blocks the mouse Kir2.1 inward-rectifier potassium channel; actives 0.85% (n = 310,000); AID 1672; B-score at 10 µM; HEK293-Kir2.1, FluxOR thallium flux fluorescence; stronger effect = lower value; P35561;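 active means fluorescence ratio B-score at or below minus 3 SD of library scores, with starting-brightness B-score within 2 SD, cut at about -4.2 in these data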;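 further: channel flux triggered by added potassium and thallium sulfate stimulus; B-score of peak minus minimum fluorescence over baseline after thallium stimulus; more negative B-score means stronger Kir2.1 block with less thallium influx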
KCNK9 inh = inhibitors of human KCNK9 two-pore domain potassium channel | HEK293 KCNK9, FluxOR thallium flux fluorescence; stronger effect = lower value | B-score at 10 µM | actives 1.2% (n = 310,000) | AID 488922;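 active means ratio B-score over 3 SD below the library mean, with starting fluorescence within 5 SD of its mean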;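 further: negative B-score means less thallium flux so channel inhibition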
hERG rescue = shields human hERG channel from block by proarrhythmic agents. actives 0.51% (n = 310,000). Q12809. CHO-hERG, FluxOR thallium flux, dofetilide IC70 present. activation (rescue from dofetilide block), less the hit threshold, % at 10 µM;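 active means activation above the mean of controls blocked by dofetilide plus 5 SD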;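 further: thallium influx through hERG after potassium depolarization seen as dye fluorescence rise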
Target sequence (Q12809 whole entry, looked up): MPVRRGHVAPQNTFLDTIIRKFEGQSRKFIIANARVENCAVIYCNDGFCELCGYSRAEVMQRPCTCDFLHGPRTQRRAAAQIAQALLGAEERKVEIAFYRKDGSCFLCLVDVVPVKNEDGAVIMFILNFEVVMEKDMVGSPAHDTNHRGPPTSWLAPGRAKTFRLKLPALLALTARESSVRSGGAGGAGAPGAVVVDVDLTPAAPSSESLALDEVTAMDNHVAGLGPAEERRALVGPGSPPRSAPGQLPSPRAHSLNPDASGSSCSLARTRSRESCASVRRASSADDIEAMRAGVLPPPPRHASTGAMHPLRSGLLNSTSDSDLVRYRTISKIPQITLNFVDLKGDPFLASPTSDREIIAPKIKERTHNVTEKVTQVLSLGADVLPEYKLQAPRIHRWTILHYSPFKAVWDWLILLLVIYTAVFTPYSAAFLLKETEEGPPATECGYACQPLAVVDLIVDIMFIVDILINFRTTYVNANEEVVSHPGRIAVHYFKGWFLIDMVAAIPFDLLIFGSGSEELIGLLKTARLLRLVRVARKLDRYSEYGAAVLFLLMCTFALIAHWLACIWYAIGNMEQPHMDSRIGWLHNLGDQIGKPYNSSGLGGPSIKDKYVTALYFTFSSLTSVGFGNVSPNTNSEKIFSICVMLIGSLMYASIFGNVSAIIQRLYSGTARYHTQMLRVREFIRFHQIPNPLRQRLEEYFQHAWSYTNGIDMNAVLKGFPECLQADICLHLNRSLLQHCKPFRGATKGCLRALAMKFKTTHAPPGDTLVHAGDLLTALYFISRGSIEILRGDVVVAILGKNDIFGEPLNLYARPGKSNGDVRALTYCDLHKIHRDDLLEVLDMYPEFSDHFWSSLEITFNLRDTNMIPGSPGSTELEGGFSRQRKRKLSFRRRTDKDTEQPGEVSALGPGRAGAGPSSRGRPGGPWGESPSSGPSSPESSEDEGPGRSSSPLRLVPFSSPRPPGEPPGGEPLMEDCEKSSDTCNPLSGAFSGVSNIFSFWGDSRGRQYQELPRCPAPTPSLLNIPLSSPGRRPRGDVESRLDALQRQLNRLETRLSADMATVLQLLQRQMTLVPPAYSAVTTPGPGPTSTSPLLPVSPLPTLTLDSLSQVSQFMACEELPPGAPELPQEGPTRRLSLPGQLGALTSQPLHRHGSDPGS
* hit, by the source's call; i = inactive; · = no result given.

SMILES	KCNK3 inh	KCNQ1 act	KCNQ1 inh	Kir21 inh	KCNK9 inh	hERG rescue
CCCCCCn1c(=O)[nH]c2c(c1=O)CCC2	i	i	i	0.46	i	-9
Cc1cc(C)c(OCC(=O)Nc2ccccc2N2CCCCC2)c(C)c1	i	i	i	0.85	i	-10
O=S(=O)(c1ccccc1)N1CCCC1c1nc2ccccc2s1 (configuration not stated)	i	i	i	-4.5*	i	-12
O=C(/C=C/c1ccc(Br)cc1)N1CCN(c2cccc(C(F)(F)F)c2)CC1	i	i	7*	1.3	i	-13
S=c1nc(-c2ccccc2)n(CCCN2CCOCC2)c2c1CCCC2	i	i	i	1.4	i	6.8*
Cc1[nH]n(-c2ccccc2)c(=O)c1N=Nc1ccc(C(N)=O)cc1	i	i	i	-0.16	i	10*
C=CCN1C(=O)c2ccc(C(=O)N3CCN(S(=O)(=O)c4cccc(Cl)c4)CC3)cc2C1=O	i	i	i	1	i	-11
Cc1cc(C)c(OCCCCNCc2ccccc2)c(Cl)c1	i	i	i	-12*	i	-16
Oc1cccc(/C=N/N(Cc2ccccc2)c2ccccc2)c1	i	i	6*	-0.42	-7.2*	-15
COc1ccccc1OCC(=O)/C=C1/N(C)c2ccccc2C1(C)C	i	i	i	-2	i	-23
Cc1ccccc1NS(=O)(=O)c1cc(C(=O)NCCSC2CCCCC2)ccc1C	i	i	i	0	-8*	-7
CCOc1cccc(Oc2ccc(C(F)(F)F)cn2)c1	i	i	i	-1.5	-7.9*	-4
COc1ccc(CN2[C@@H](CC(=O)O)c3ccccc3S2(=O)=O)cc1	i	i	i	0.04	i	6.7*
COC(=O)/C(=C/c1cn(C)c2ccccc12)[N+](=O)[O-]	·	i	i	-5.3*	i	-16
C=CCn1c(COc2ccccc2)nnc1SC(C)C(=O)N/N=C/c1cc(Cl)ccc1O (configuration not stated)	i	i	7*	0.05	i	-13
O=C1C(SCCO)=C(SCCO)C(=O)c2ccccc21	-15*	·	·	·	·	·
COc1cc(NC(=S)N2CCC(C(O)(c3ccccc3)c3ccccc3)CC2)cc(OC)c1	i	23*	i	0.46	i	-3
O=C(NCCc1cccc(Cl)c1)c1ccc(OC2CCN(Cc3ccccn3)CC2)cc1	i	i	i	-5.4*	i	-19
CCOC(=O)c1ccc(NC(=S)NC(=O)COc2ccccc2)cc1	i	i	i	1.1	i	7.6*
CN1CCC(C(=O)N2CCCC(C(=O)c3ccc4c5c(cccc35)CC4)C2)CC1 (configuration not stated)	i	i	i	0.11	i	-7
Cc1sc(NC(=O)c2ccco2)c(C(c2ccncc2)N2CCOCC2)c1C (configuration not stated)	i	i	i	-0.46	i	-9
COc1ccc(C(=O)N2CCN(c3nc(C4CC4)nc4sc(C)c(C)c34)CC2)cc1	i	i	i	0.74	i	-11
COc1cccc(CNC(=O)c2ccc(CS(=O)c3ccccc3)o2)c1 (configuration not stated)	i	i	i	-0.95	i	-5
O=C(CCN(CCO)Cc1ccccc1)Nc1ccc(Br)cc1	i	i	i	-3	i	-8
O=C(NCCCn1ccnc1)c1cc(S(=O)(=O)N2CCOCC2)c(Cl)cc1Cl	i	i	i	-0.6	i	-7
SMILES	KCNK3 inh	KCNQ1 act	KCNQ1 inh	Kir21 inh	KCNK9 inh	hERG rescue
Cc1cc(NC(=O)CSc2nc(-c3ccccc3Cl)nc3c2c(=O)n(C)c(=O)n3C)no1	i	i	i	-0.01	i	5.4*
COc1ccc(-c2cnc3n2CCCCC3)cc1	i	i	i	-0.25	i	-10
CN(C(=O)c1ccco1)c1nnc(C23CC4CC(CC(C4)C2)C3)s1	i	i	i	1.1	i	-12
O=C(Nc1ccccc1Sc1ccccc1)c1ccccc1	i	i	i	1.1	-7.7*	-9
CCCC(=O)Nc1cc(C)c(NC(=O)c2ccccn2)cn1	i	i	i	-0.08	i	-10
Nc1cc(=O)[nH]c(SCC(=O)NCCC2=CCCCC2)n1	i	·	·	·	·	·
O=C(OCCNc1nc(-c2ccccc2)nc2ccccc12)c1cccnc1	i	i	i	-1.5	i	-16
O=C(COC(=O)CNC(=O)c1ccco1)Nc1ncc(Cl)cc1Cl	i	·	·	·	·	·
CCOc1ccccc1N(CC(=O)N1CCCCCC1)S(C)(=O)=O	i	i	i	-0.71	i	-13
O=c1/c(=C/c2ccc(O)c([N+](=O)[O-])c2)sc2nc3ccccc3n12	i	·	·	·	·	·
OCCN(CCO)CC(O)COCCC12CC3CC(CC(C3)C1)C2 (configuration not stated)	i	i	8*	0.06	i	-16
CN(CC(=O)Nc1cccc(F)c1)C(=O)c1cc([N+](=O)[O-])ccc1N1CCOCC1	i	i	i	0.36	i	-11
O=Cc1ccc(N2N=C(c3ccccc3)CC2c2ccccc2)cc1 (configuration not stated)	i	i	8*	0.08	i	-14
Cc1ccc(S(=O)(=O)CCC(=O)OCc2cc(=O)oc3cc(C)ccc23)cc1	i	·	·	·	·	·
CC(C)CN1C(=S)SC(C)(C)C1n1oc(=O)n(-c2ccc(Cl)cc2)c1=O (configuration not stated)	-11*	i	15*	-1.8	i	-10
Cc1ccc2nc(NC(=S)NC(=O)c3cccs3)sc2c1	i	17*	i	-1.3	i	10*
CC(C)OCCCNC(=O)c1ccc2c(c1)S(=O)(=O)c1ccccc1C2=O	i	i	i	0.99	i	-13
